Source: ChEMBL document CHEMBL1133118 (J Med Chem, 2000)
One block for each compound: values may come before it.

Columns and labels:
Adenosine receptor A1 [1] = target: T1, Adenosine receptor A1 (Homo sapiens, UniProt P30542); test: Displacement of [3H]DPCPX from human adenosine A1 receptor expressed in CHO cells; range 179-317; assay type: cell-based
T1 sequence (P30542 whole entry): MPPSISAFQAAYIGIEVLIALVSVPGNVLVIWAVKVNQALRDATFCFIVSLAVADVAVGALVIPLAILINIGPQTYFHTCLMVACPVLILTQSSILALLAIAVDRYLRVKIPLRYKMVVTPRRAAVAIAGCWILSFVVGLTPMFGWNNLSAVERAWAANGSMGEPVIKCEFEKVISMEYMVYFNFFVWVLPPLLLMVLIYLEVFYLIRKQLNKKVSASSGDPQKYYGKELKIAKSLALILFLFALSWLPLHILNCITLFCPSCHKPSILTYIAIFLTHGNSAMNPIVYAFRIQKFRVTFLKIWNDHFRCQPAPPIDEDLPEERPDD

Adenosine receptor A2a [2] = target: T2, Adenosine receptor A2a (Homo sapiens, UniProt P29274); test: Displacement of [3H]-SCH- 58261 from human adenosine A2A receptor expressed in CHO cells; range 218-283; assay type: cell-based
[3] = target: Adenosine receptors; A1 & A3 (Homo sapiens) (UniProt P30542+P0DMS8); test: Ratio of binding affinity of human A1 receptor to that of human A3 receptor; assay type: protein assay
How it was run: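 Ki ratio from displacement in CHO membranes, 6–8 concentrations, n=3-6, filtration counting. A1: 1 nM [3H]DPCPX, 50 μg protein, 120 min at 25 °C, nonspecific with 10 μM CHA. A3: 1 nM [3H]MRE3008-F20, 50 μg protein, Tris/10 mM MgCl2 pH 7.4, 120 min at 4 °C, nonspecific with 1 μM MRE3008-F20.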

[4] = target: T3, Adenosine receptor A3 (Homo sapiens) (UniProt P0DMS8); conditions: CHO, 1 uM
T3 sequence (whole entry): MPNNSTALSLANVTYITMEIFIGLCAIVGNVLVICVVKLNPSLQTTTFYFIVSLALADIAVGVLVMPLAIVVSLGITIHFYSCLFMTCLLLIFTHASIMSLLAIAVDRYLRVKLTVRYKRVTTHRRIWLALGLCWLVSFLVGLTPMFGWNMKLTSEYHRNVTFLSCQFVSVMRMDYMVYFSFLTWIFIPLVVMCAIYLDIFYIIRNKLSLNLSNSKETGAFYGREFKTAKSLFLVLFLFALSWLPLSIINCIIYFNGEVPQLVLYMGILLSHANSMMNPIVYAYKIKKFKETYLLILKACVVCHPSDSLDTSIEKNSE

[5] = target: Adenosine receptors; A2b & A3 (Homo sapiens) (UniProt P29275+P0DMS8); test: Ratio of binding affinity of human A2B receptor to that of human A3 receptor; assay type: protein assay
How it was run: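 Ki ratio, n=3-6, 6–8 concentrations. A2B in HEK-293 membranes (20 μg): 40 nM [3H]DPCPX, 50 mM Tris HCl, 10 mM MgCl2, 1 mM EDTA, 0.1 mM benzamidine pH 7.4, 2 IU/mL adenosine deaminase, 60 min at 25 °C, nonspecific with 100 μM NECA. A3 in CHO membranes (50 μg): 1 nM [3H]MRE3008-F20, 120 min at 4 °C.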

Adenosine receptor A2b [6] = target: T4, Adenosine receptor A2b (Homo sapiens, UniProt P29275); test: Tested for inhibitory activity against Adenosine A2b receptor by displacement of [3H]DPCPX expressed in […]; value ranges from 61-80; assay type: cell-based
T4 sequence (P29275 whole entry): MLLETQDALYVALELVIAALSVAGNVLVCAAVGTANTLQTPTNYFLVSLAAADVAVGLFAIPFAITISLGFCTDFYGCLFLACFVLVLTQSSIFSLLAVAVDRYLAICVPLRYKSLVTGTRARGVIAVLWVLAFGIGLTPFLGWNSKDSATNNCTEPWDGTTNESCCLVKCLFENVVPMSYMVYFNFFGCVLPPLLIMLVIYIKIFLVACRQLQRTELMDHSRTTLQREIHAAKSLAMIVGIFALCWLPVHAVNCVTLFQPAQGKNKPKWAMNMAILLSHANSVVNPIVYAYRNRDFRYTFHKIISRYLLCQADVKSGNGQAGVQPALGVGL

Adenosine receptor A3 [7] = target: T5, Adenosine receptor A3 (Homo sapiens, UniProt P0DMS8); test: biochemical
T5 sequence (P0DMS8 whole entry): T3 sequence (whole entry)

Adenosine receptor A3 [8] = target: T5, Adenosine receptor A3; test: Inhibition of cAMP accumulation in CHO cells expressing human A3 adenosine receptor; assay type: functional, cell-based
Adenosine receptor A1 [9] = target: T1, Adenosine receptor A1; test: Displacement of [3H]DPCPX from human adenosine A1 receptor expressed in CHO cells; range 632-1003; assay type: cell-based
Adenosine receptor A3 [10] = target: T5, Adenosine receptor A3; test: Inhibition of cAMP accumulation in CHO cells expressing human adenosine A3 receptor; range 5.1-8.9; assay type: functional, cell-based
How it was run: (§1)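 CHO cells stably expressing human A3 receptor; membranes in 50 mM Tris HCl, 10 mM MgCl2, 1 mM EDTA pH 7.4 with 5 μM GTP, 0.5 mM […] and 2.0 IU/mL adenosine deaminase. Preincubated 10 min at 37 °C, then IB-MECA (100 nM) and/or antagonist with 1 mM ATP and 10 μM forskolin for 10 min. Boiled 2 min. cAMP read by [3H]cAMP competition with adrenal binding protein.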

Adenosine receptor A2b [11] = target: T4, Adenosine receptor A2b; test: Displacement of [3H]DPCPX from Adenosine A2b receptor expressed in […]; range 1531-1920; assay type: cell-based
Adenosine receptor A3 [12] = target: T5, Adenosine receptor A3; test: Displacement of [3H]MRE3008-F20 from human adenosine A3 receptor expressed in CHO cells; range 0.63-1.00; assay type: cell-based
Adenosine receptor A2a [13] = target: T2, Adenosine receptor A2a; test: Displacement of [3H]-SCH- 58261 from human adenosine A2A receptor expressed in CHO cells; range 461-645; assay type: cell-based
[14] = target: T3, Adenosine receptor A3 (Homo sapiens); test: Percent reversal of 100 nM IB-MECA-inhibited cAMP accumulation in CHO cells expressing human adenosine A3 receptor at 1 uM; range 63-110; assay type: functional, cell-based; how it was run: as §1
Adenosine receptor A3 [15] = target: T5, Adenosine receptor A3; test: biochemical; remark: listed apart in the source
Adenosine receptor A2a [16] = target: T2, Adenosine receptor A2a; test: Displacement of [3H]-SCH- 58261 from human adenosine A2A receptor expressed in CHO cells; range 1.90-3.37; assay type: cell-based
Adenosine receptor A2b [17] = target: T4, Adenosine receptor A2b; test: Displacement of [3H]DPCPX from Adenosine A2b receptor expressed in CHO cells; range 35-45; assay type: cell-based; conditions: in the assay text read “HEK-293 cells” for “CHO cells”
How it was run: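 Human recombinant A2B receptor was expressed in HEK-293 cell membranes (20 μg protein). Incubated with 40 nM [3H]DPCPX in 50 mM Tris HCl, 10 mM MgCl2, 1 mM EDTA, 0.1 mM benzamidine, pH 7.4, with 2 IU/mL adenosine deaminase, at least 6–8 test concentrations, 60 min, 25 °C. Nonspecific binding was taken with 100 μM NECA; n=3-6.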

[18] = target: T3, Adenosine receptor A3 (Homo sapiens); test: Percentage of blockade by 1 uM of the inhibition by 100 nM IB-MECA-inhibited cAMP accumulation in CHO cells expressing human adenosine A3 receptor.; assay type: functional, cell-based; how it was run: as §1
Adenosine receptor A2b [19] = target: T4, Adenosine receptor A2b; test: Displacement of [3H]DPCPX from Adenosine A2b receptor expressed in […]; range 1637-2582; assay type: cell-based
Adenosine receptor A3 [20] = target: T5, Adenosine receptor A3; test: Displacement of [3H]MRE3008-F20 from human adenosine A3 receptor expressed in CHO cells; range 50-61; assay type: cell-based
Adenosine receptor A2b [21] = target: T4, Adenosine receptor A2b; test: Displacement of [3H]DPCPX from Adenosine A2b receptor expressed in […]; range 70-94; assay type: cell-based
[22] = target: T3, Adenosine receptor A3 (Homo sapiens); test: Percent reversal of 100 nM IB-MECA-inhibited cAMP accumulation in CHO cells expressing human adenosine A3 receptor at 1 uM; range 26-54; assay type: functional, cell-based; how it was run: as §1
Adenosine receptor A2a [23] = target: T2, Adenosine receptor A2a; test: Displacement of [3H]-SCH- 58261 from human adenosine A2A receptor expressed in CHO cells; range 85-140; assay type: cell-based
Adenosine receptor A1 [24] = target: T1, Adenosine receptor A1; test: Displacement of [3H]DPCPX from human adenosine A1 receptor expressed in CHO cells; range 329-375; assay type: cell-based
Adenosine receptor A3 [25] = target: T5, Adenosine receptor A3; test: biochemical; remark: listed apart in the source
Adenosine receptor A2b [26] = target: T4, Adenosine receptor A2b; test: Displacement of [3H]-DPCPX from Adenosine A2b receptor expressed in […]; range 52-65; assay type: cell-based
Adenosine receptor A1 [27] = target: T1, Adenosine receptor A1; test: Displacement of [3H]DPCPX from human adenosine A1 receptor expressed in CHO cells; range 254-356; assay type: cell-based
Adenosine receptor A2a [28] = target: T2, Adenosine receptor A2a; test: Displacement of [3H]-SCH- 58261 from human adenosine A2A receptor expressed in CHO cells; range 850-1230; assay type: cell-based
[29] = target: T3, Adenosine receptor A3 (Homo sapiens); conditions: CHO, 1 uM; remark: listed apart in the source

T2 sequence (P29274 whole entry): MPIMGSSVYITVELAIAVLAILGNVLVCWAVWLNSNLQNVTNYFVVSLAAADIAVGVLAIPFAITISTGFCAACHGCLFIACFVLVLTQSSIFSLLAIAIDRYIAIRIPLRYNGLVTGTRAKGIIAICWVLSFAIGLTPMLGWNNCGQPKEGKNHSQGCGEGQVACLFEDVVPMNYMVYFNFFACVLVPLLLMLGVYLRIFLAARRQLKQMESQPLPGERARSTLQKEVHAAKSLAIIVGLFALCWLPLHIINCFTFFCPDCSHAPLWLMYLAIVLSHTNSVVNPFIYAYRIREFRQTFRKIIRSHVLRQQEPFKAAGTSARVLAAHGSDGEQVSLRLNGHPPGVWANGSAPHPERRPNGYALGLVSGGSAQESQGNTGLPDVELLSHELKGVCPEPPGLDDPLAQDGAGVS

Ki (Adenosine receptor A1 [1]): 238 nM
Ki (Adenosine receptor A2a [2]): 248 nM
Ratio [3]: 476
inhibition [4]: 88%
Ratio [5]: 140
Ki (Adenosine receptor A2b [6]): 70 nM
Ki (Adenosine receptor A3 [7]): 0.5 nM
IC50 (Adenosine receptor A3 [8]): 5.3 nM
SMILES: O=C(Nc1cccc(Cl)c1)Nc1nc2n[nH]cc2c2nc(-c3ccco3)nn12

Ki (Adenosine receptor A1 [9]): 796 nM
IC50 (Adenosine receptor A3 [10]): 6.8 nM
Ki (Adenosine receptor A2b [11]): 1720 nM
Ratio [3]: 995
Ki (Adenosine receptor A3 [12]): 0.8 nM
Ratio [5]: 2140
Ki (Adenosine receptor A2a [13]): 545 nM
inhibition [14]: 84%
SMILES: COc1ccc(NC(=O)Nc2nc3nn(C(C)(C)C)cc3c3nc(-c4ccco4)nn23)cc1

Ratio [3]: 0.024
Ki (Adenosine receptor A3 [15]): 408 nM
Ratio [5]: 0.095
Ki (Adenosine receptor A2a [16]): 2.51 nM
Ki (Adenosine receptor A2b [17]): 39 nM
inhibition [18]: 23%
SMILES: CCCn1cc2c(nc(N)n3nc(-c4ccco4)nc23)n1

Ki (Adenosine receptor A2b [19]): 2060 nM
SMILES: CCCn1cc2c(nc(NC(=O)Nc3ccc(OC)cc3)n3nc(-c4ccco4)nc23)n1

Ki (Adenosine receptor A3 [20]): 55 nM
Ki (Adenosine receptor A2b [21]): 81 nM
inhibition [22]: 38%
Ratio [3]: 6.4
Ki (Adenosine receptor A2a [23]): 110 nM
Ratio [5]: 1.47
Ki (Adenosine receptor A1 [24]): 352 nM
SMILES: CC(C)=CCn1cc2c(nc(NC(=O)Nc3cccc(Cl)c3)n3nc(-c4ccco4)nc23)n1

Ki (Adenosine receptor A3 [25]): 40 nM
Ki (Adenosine receptor A2b [26]): 58 nM
Ki (Adenosine receptor A1 [27]): 300 nM
Ratio [3]: 7.5
Ki (Adenosine receptor A2a [28]): 1020 nM
inhibition [29]: 42%
Ratio [5]: 1.45
SMILES: COc1ccc(NC(=O)Nc2nc3nn(CC=C(C)C)cc3c3nc(-c4ccco4)nn23)cc1
